For 97 compounds, cytotoxicity results are on record in ChEMBL document CHEMBL4513216, “Probing the Open Global Health Chemical Diversity Library for Multistage-Active Starting Points for Next-Generation Antimalarials” (ACS Infect Dis, 2020).

Molecules are shown by their SMILES.

The series can be described thus: Toxicity liver stage against HepG2, at 10uM. In kind it is cell-based. The arrangement: test concentration 10 uM, cell line HepG2-A16-CD81EGFP. Conditions: human, HepG2-A16-CD81EGFP cells; read-out: INHIBITION
An outline of the steps: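 Uninfected HepG2-A16-CD81EGFP cells, 3 × 10^3 per well, 1536-well, plated on prespotted compound at 10 μM final, parasite-free screening media added to match infected plates; puromycin 10 μM positive, DMSO 0.5% negative; run in parallel with 48 h PbLuc assay at 37 °C, 5% CO2; viability by CellTiter-Glo luminescence, normalized to controls.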
As to `CC(C)(C)c1cn(C[C@H]2CC3CCN2C[C@@H]3C(=O)N2CCOCC2)nn1` (some centres not stated), the cytotoxicity at 10 µM was -3.37%.

As to `COC1CN(CCO)S(=O)(=O)c2ccccc21` (configuration not stated), the cytotoxicity at 10 µM stood at 3.54%.

On to `O=C(NC1CC1)c1nc(COc2ccc3c(c2)OCO3)no1`, for which the cytotoxicity at 10 µM came out at 3.97%.

For `COC(=O)N1CCC(CNC(=O)C2CCN(S(C)(=O)=O)CC2)CC1`, the cytotoxicity at 10 µM was -2.72%.

Take `Cc1cc(C(=O)NCC(Cc2cccc(F)c2)N2CCCCC2=O)no1` (configuration not stated): the cytotoxicity at 10 µM was 2.68%.

With `CC(C)S(=O)(=O)NCC(Cc1cccc(F)c1)N1CCNC1=O` (configuration not stated), the cytotoxicity at 10 µM was -1%.

Regarding `CC(=O)c1ccc(S(=O)(=O)NCC2CCN(c3cnccn3)CC2)cc1`, the cytotoxicity at 10 µM worked out at 0.723%.

Take `N#Cc1ccc2c(c1)CN(C(=O)C1CC=CC1)C2c1cnco1` (configuration not stated): the cytotoxicity at 10 µM was -0.0499%.

Consider `O=C(NC1CCCC1)NC1CCc2[nH]c(=O)ccc2C1` (configuration not stated), for which the cytotoxicity at 10 µM came out at 7.91%.

On to `O=C(CC1CCC2(CC1)CCN(Cc1nccs1)CC2)N1CC=CC1`, for which the cytotoxicity at 10 µM was -4.35%.

Take `CN1CCc2c(C#N)c(NCCN3CCOCC3)n3cnnc3c2C1`: the cytotoxicity at 10 µM was -2.84%.

Consider `N#Cc1cc(C#N)c(SCC(=O)Nc2ccc(F)cc2)nc1N`, for which the cytotoxicity at 10 µM is -0.506%.

Regarding `O=C(c1cccc(-n2cnnc2)c1)N1C[C@@H](O)[C@H](N2CCOCC2)C1`, the cytotoxicity at 10 µM was 2.26%.

Turning to `COCCNc1ccc(CC2CCCN(C3CCCC3)C2)nn1` (configuration not stated), the cytotoxicity at 10 µM amounted to 3.07%.

In the case of `Cc1cccc(-c2nccnc2C2CCCN(C)C2)c1C` (configuration not stated), the cytotoxicity at 10 µM stood at 5.62%.

With `Cc1nc(N)cc(C2CN(C(=O)c3cscn3)CCO2)n1` (configuration not stated), the cytotoxicity at 10 µM is 7.03%.

Take `c1cc(-c2cncc(C3CCNCC3)n2)n[nH]1`: the cytotoxicity at 10 µM was determined as 3.42%.

For `Cc1noc(C)c1-c1ccnc(C2CCN(S(=O)(=O)N(C)C)CC2)c1`, the cytotoxicity at 10 µM is -25%.

Consider `CNc1cncc(C2CCCN2S(=O)(=O)c2ccc(F)cc2)n1` (configuration not stated), for which the cytotoxicity at 10 µM is -3.21%.

For the compound `COc1ccc(CN2CCC(c3nccnc3-n3ccnc3)CC2)cc1`, the cytotoxicity at 10 µM is -27.4%.

`CN(C)Cc1ccnc(C2CN(Cc3nccs3)CCO2)n1` (configuration not stated): the cytotoxicity at 10 µM was -2.61%.

Take `CNC(=O)C1(c2cnccn2)CCCN1C(=O)c1ccccc1` (configuration not stated): the cytotoxicity at 10 µM was -20.6%.

As to `CNc1cccc(C2CCCN(C(=O)c3cccnc3)C2)n1` (configuration not stated), the cytotoxicity at 10 µM is -16.6%.

On to `CN(C)Cc1ccnc(C2CCCN2Cc2ccc3ncccc3c2)n1` (configuration not stated), for which the cytotoxicity at 10 µM came out at 0.026%.

As to `COc1cc2nc3n(c(=O)c2cc1OC)CCN(C(=O)C1CC1)CC3`, the cytotoxicity at 10 µM was -13.6%.

Take `O=C(c1ccc2c(c1)OCO2)N1CCC(C(=O)O)(c2ccccc2)CC1`: the cytotoxicity at 10 µM is 7.33%.

`O=C1NC2(Cc3ccccc31)CN(CC1CCOCC1)C2`: the cytotoxicity at 10 µM was 14%.

Regarding `Cc1cc(C2CCCN2C(=O)COc2ccc(CC#N)cc2)on1` (configuration not stated), the cytotoxicity at 10 µM is -49.6%.

Take `CCN(Cc1cccc(C(N)=O)c1)c1ccccc1`: the cytotoxicity at 10 µM turned out to be 2.91%.

`COc1ccc2c(c1)OCC(CNC1CCc3ncnn3C1)=C2` (configuration not stated): the cytotoxicity at 10 µM was 4.4%.

`CC(C(=O)Nc1cccc(C(F)(F)F)c1)N(C)CCN1CCOCC1` (configuration not stated): the cytotoxicity at 10 µM worked out at 9.54%.

`N#Cc1ccc(Cl)cc1N1CCC(OC2CCOCC2)CC1`: the cytotoxicity at 10 µM stood at 3.99%.

For the compound `Cc1cc(C2CCCN2C(=O)CN2CCc3ccccc32)on1` (configuration not stated), the cytotoxicity at 10 µM turned out to be 2.74%.

`Cc1noc(C)c1CS(=O)(=O)CC(=O)NCCc1ccccc1`: the cytotoxicity at 10 µM is -5.83%.

On to `CC(C)n1nc2c(cc1=O)CN(c1nc3ccccc3s1)CC2`, for which the cytotoxicity at 10 µM is -1.99%.

`COC(C(=O)NC1CCN(S(C)(=O)=O)CC1)c1ccccc1` (configuration not stated): the cytotoxicity at 10 µM is -4.68%.

`CS(=O)(=O)CCC(=O)Nc1cc(Cl)c(Cl)cn1`: the cytotoxicity at 10 µM turned out to be 4.52%.

Consider `CC(=O)N(Cc1ncc(C)o1)C1CCN(Cc2nnc(C3CC3)o2)C1` (configuration not stated), for which the cytotoxicity at 10 µM stood at 5.08%.

Take `CC(C)n1c(C2CCCN(CC(=O)NC3CC3)C2)nc2ccccc21` (configuration not stated): the cytotoxicity at 10 µM is -5.54%.

For the compound `CSc1ccc(C(CNC(C)=O)N2CCc3sccc3C2)cc1` (configuration not stated), the cytotoxicity at 10 µM came to 6.84%.

As for `c1ccc(-n2nnnc2CNCc2ccc3c(c2)OCCO3)cc1`, the cytotoxicity at 10 µM came to 9.35%.

On to `CCC(C(=O)NCC1CCN(c2ccncc2)CC1)N(C)C` (configuration not stated), for which the cytotoxicity at 10 µM was determined as 15%.

Take `Cc1cccc(C2CCCN2Cc2nc(N)nc(N(C)C)n2)c1C` (configuration not stated): the cytotoxicity at 10 µM was -12.5%.

With `Cc1nc(NC(=O)NC(CS(C)(=O)=O)c2ccccc2)sc1C` (configuration not stated), the cytotoxicity at 10 µM is -1.32%.

Consider `CN1CCN(c2ccc(Cl)cc2NC(=O)c2ccco2)CC1`, for which the cytotoxicity at 10 µM was -2.14%.

Turning to `CN1CCN(c2ccccc2NC(=O)NCCc2ccc(O)cc2)CC1`, the cytotoxicity at 10 µM was -0.37%.

`COc1cccc(CC2CCCN2CC(N)=O)c1` (configuration not stated): the cytotoxicity at 10 µM is -55.6%.

Turning to `CCN(CCC(=O)OC)S(=O)(=O)c1cnc2c(c1)c(C)nn2C`, the cytotoxicity at 10 µM is -15.2%.

On to `COCCN1CCC(c2nc3ccccc3[nH]2)CC1`, for which the cytotoxicity at 10 µM is 0.575%.

Regarding `CCCn1nnnc1CN(c1ccc(C)cc1)C(C)C`, the cytotoxicity at 10 µM amounted to 4.15%.

Turning to `Cc1cc(CN2CCc3nn(C(C)C)c(=O)cc3C2)no1`, the cytotoxicity at 10 µM is -13.8%.

On to `Cc1cc(CNC(=O)NC(C)c2ccc(N3CCOCC3)cc2)no1` (configuration not stated), for which the cytotoxicity at 10 µM was -17.4%.

Turning to `O=C(Nc1ccccc1)c1cc2n(n1)CCCN(C(=O)N1CCCC1)C2`, the cytotoxicity at 10 µM was -70.3%.

Consider `CCc1noc(C2CC(=O)N(CCN(C)C)C2)n1` (configuration not stated), for which the cytotoxicity at 10 µM was -10.1%.

Regarding `CC(C)N(Cc1c[nH]nc1-c1ccc2c(c1)OCO2)Cc1nccn1C`, the cytotoxicity at 10 µM was -7.8%.

For `CC(C)c1cc(C(=O)N2CCNCC2C(=O)NCc2ccncc2)on1` (configuration not stated), the cytotoxicity at 10 µM is -7.6%.

Regarding `O=C(C(c1ccc(F)cc1)N1CCCCC1)N1CCn2cncc2C1` (configuration not stated), the cytotoxicity at 10 µM is -0.628%.

Take `O=C(Cn1cccn1)N1CCC(Cn2cc(-c3ccsc3)nn2)CC1`: the cytotoxicity at 10 µM was -0.554%.

Consider `CC(=O)N[C@@H]1Cc2ccccc2[C@H]1Nc1cc(C2CC2)ncn1`, for which the cytotoxicity at 10 µM was -45.2%.

On to `CC(Cn1cccn1)n1cnc2ccc(F)cc2c1=O` (configuration not stated), for which the cytotoxicity at 10 µM amounted to 0.956%.

With `CCc1ccc(CN(C)Cc2nc(-c3cnccn3)no2)nc1`, the cytotoxicity at 10 µM came out at 3.57%.

Turning to `Cn1ncc2c(N3CCS(=O)(=O)CC3)nc(-c3cccnc3)nc21`, the cytotoxicity at 10 µM is 4.38%.

Regarding `CCc1nnc(CN(C)Cc2cccc(C(=O)Nc3ccnn3C)c2)o1`, the cytotoxicity at 10 µM is -3.7%.

`CN1CCC(n2nc(Cc3cccc(Cl)c3)nc2Cn2ccnc2)CC1`: the cytotoxicity at 10 µM is 10.8%.

Consider `O=C(NC1CCCN(CCCc2ccccc2)C1)c1ccc(Cl)s1` (configuration not stated), for which the cytotoxicity at 10 µM came to 57.5%.

Turning to `CCC[C@@H]1CN(Cc2cc3c(cc2OC)OCO3)C[C@H]1C(=O)O`, the cytotoxicity at 10 µM is -2.7%.

Regarding `CNC(=O)C1(N(C)CCc2ccccc2)Cc2ccccc2C1`, the cytotoxicity at 10 µM amounted to 11.5%.

As for `Cc1cc(NCCCc2c(C)noc2C)nc(N)n1`, the cytotoxicity at 10 µM amounted to 12%.

Take `c1ccc(CCCn2cc(-c3nc(CN4CCOCC4)no3)nn2)cc1`: the cytotoxicity at 10 µM amounted to 2.14%.

In the case of `Cc1ccc(C(=O)N2CCC3(CC2)c2ccccc2[C@@H](N)[C@@H]3O)cc1F`, the cytotoxicity at 10 µM is -0.685%.

Consider `O=C(O)c1ccnc(-c2ccnc(COc3cccc(F)c3)n2)c1`, for which the cytotoxicity at 10 µM is -2.31%.

In the case of `Cc1cc2cc(C(=O)N3CCN(CCO)[C@@H]4CS(=O)(=O)C[C@@H]43)ccc2o1`, the cytotoxicity at 10 µM was -0.357%.

On to `CC1CCN(CC2(O)CCCN(Cc3cccc(F)c3F)C2=O)CC1` (configuration not stated), for which the cytotoxicity at 10 µM stood at 0.801%.

Consider `COc1cccc(-c2ncc(CN3CCOCC(O)C3)s2)c1` (configuration not stated), for which the cytotoxicity at 10 µM was -7.19%.

As for `Cc1cc(C)nc(N2CCC(NCCSc3nnnn3C)CC2)n1`, the cytotoxicity at 10 µM is -6.88%.

For `CC(C)c1nccn1-c1cccc(C2CCCN(C3CCCC3)C2)n1` (configuration not stated), the cytotoxicity at 10 µM amounted to 7.1%.

As for `CN(Cc1cnn(C)c1)C(=O)NCc1cc(Br)cs1`, the cytotoxicity at 10 µM is -10.1%.

Turning to `O=C(CCc1nccs1)N1CCN(c2ccc(Cl)cn2)CC1`, the cytotoxicity at 10 µM came to 0.665%.

For the compound `CCSc1ccc(NC(=O)N2CCCC2c2ccncc2)cn1` (configuration not stated), the cytotoxicity at 10 µM is -8.88%.

`Cc1nnc(N2CCCC(CS(N)(=O)=O)C2)c(C#N)c1C` (configuration not stated): the cytotoxicity at 10 µM turned out to be 2.86%.

In the case of `Cn1ccnc1CN1CCN(Cc2cc(C#N)ccc2F)CC1`, the cytotoxicity at 10 µM was -4.52%.

With `COc1c(CNC2CCCc3ccccc32)c(C(C)C)nn1C` (configuration not stated), the cytotoxicity at 10 µM is -2.9%.

For `Nc1nc(CN2CCCC(Cn3cncn3)C2)nc2ccccc12` (configuration not stated), the cytotoxicity at 10 µM is -8.21%.

Take `Cc1cnn(CC2CN(CC(=O)N(C)Cc3cccs3)CCO2)c1` (configuration not stated): the cytotoxicity at 10 µM was 6.28%.

For `CCCc1n[nH]c(C2CN(CCCS(C)(=O)=O)CCO2)n1` (configuration not stated), the cytotoxicity at 10 µM is -2.38%.

Consider `O=C(NCc1nnc2n1CCCCC2)N1CCc2sccc2C1`, for which the cytotoxicity at 10 µM came out at 0.553%.

For `Cc1nc(Nc2cnccn2)cc(C2CCCN2)n1` (configuration not stated), the cytotoxicity at 10 µM is -9.46%.

Turning to `COc1ccc(CNC(=O)N2CCN(CC(O)C3CC3)CC2)cc1` (configuration not stated), the cytotoxicity at 10 µM was 7.11%.

Take `COc1ccc(CN(Cc2cncn2C)CC2CCCO2)cc1` (configuration not stated): the cytotoxicity at 10 µM was -4.47%.

Turning to `Cc1cccc(CN(Cc2cccnc2)C2CC(C)(C)NC(C)(C)C2)n1`, the cytotoxicity at 10 µM was -5.11%.

Regarding `Cc1cnccc1-c1cnn(CCNC(=O)c2ccccn2)c1C1CC1`, the cytotoxicity at 10 µM amounted to 56.3%.

As to `Cc1csc(CN2CCC[C@]3(C[C@H](Oc4ccccn4)CO3)C2)n1`, the cytotoxicity at 10 µM is -14%.

As for `Cn1ccnc1CN1CCC2(CCC(=O)N2CCN2CCCC2)CC1`, the cytotoxicity at 10 µM is -0.171%.

As for `c1cnc(N2CCO[C@H]3CN(CC4CC4)C[C@H]32)nc1`, the cytotoxicity at 10 µM worked out at 5.03%.

Turning to `Cc1cc(N(C)C)nc(C2CCNC2)n1` (configuration not stated), the cytotoxicity at 10 µM worked out at 0.812%.

As to `Cc1ccc(N2CC[C@H]3OCC[C@@]3(C(=O)NC(C)C)C2)nn1`, the cytotoxicity at 10 µM was -11.7%.

Take `CNCc1cc(F)ccc1Oc1ccc(Cl)cc1`: the cytotoxicity at 10 µM was -8.74%.
